In brackets after ≈: the same amount, converted by molar mass.
Assays:
Type in all cases: functional
[1] = test system: Mycobacterium tuberculosis; experiment: Antimycobacterial activity against Mycobacterium tuberculosis H37Rv 331/88 after 14 days; settings: H37Rv 331/88, 336 h
[2] = test system: Mycobacterium tuberculosis; experiment: Antimycobacterial activity against Mycobacterium tuberculosis H37Rv 331/88 after 21 days; settings: H37Rv 331/88, 504 h
[3] = test system: Mycobacterium avium; experiment: Antimycobacterial activity against Mycobacterium avium 330/80 after 14 days; settings: 330/80, 336 h
[4] = test system: Mycobacterium avium; experiment: Antimycobacterial activity against Mycobacterium avium 330/80 after 21 days; settings: 330/80, 504 h
[5] = test system: Mycobacterium kansasii; experiment: Antimycobacterial activity against Mycobacterium kansasii 235/80 after 7 days; settings: 235/80, 168 h
In short: (§1)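 Šula's semisynthetic medium micromethod at 37 °C, read after 7, 14 and 21 days. The 1.0 McFarland suspension was diluted 10^-4. MIC determined. 6509/96 is a clinical isolate.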

[6] = test system: Mycobacterium kansasii; experiment: Antimycobacterial activity against Mycobacterium kansasii 235/80 after 14 days; settings: 235/80, 336 h; in short: as §1
[7] = test system: Mycobacterium kansasii; experiment: Antimycobacterial activity against Mycobacterium kansasii 235/80 after 21 days; settings: 235/80, 504 h; in short: as §1
[8] = test system: Mycobacterium kansasii; experiment: Antimycobacterial activity against Mycobacterium kansasii 6509/96 after 7 days; settings: 6509/96, 168 h; in short: as §1
[9] = test system: Mycobacterium kansasii; experiment: Antimycobacterial activity against Mycobacterium kansasii 6509/96 after 14 days; settings: 6509/96, 336 h; in short: as §1
[10] = test system: Mycobacterium kansasii; experiment: Antimycobacterial activity against Mycobacterium kansasii 6509/96 after 21 days; settings: 6509/96, 504 h; in short: as §1
[11] = test system: Staphylococcus aureus; experiment: Antibacterial activity against Staphylococcus aureus CCM 4516/08 after 24 hrs by microdilution broth method; settings: CCM 4516/08, 24 h
[12] = test system: Staphylococcus aureus; experiment: Antibacterial activity against Staphylococcus aureus CCM 4516/08 after 48 hrs by microdilution broth method; settings: CCM 4516/08, 48 h
[13] = test system: Staphylococcus aureus; experiment: Antibacterial activity against methicillin-resistant Staphylococcus aureus H 5996/08 after 24 hrs by microdilution broth method; settings: H 5996/08, 24 h
[14] = test system: Staphylococcus aureus; experiment: Antibacterial activity against methicillin-resistant Staphylococcus aureus H 5996/08 after 48 hrs by microdilution broth method; settings: H 5996/08, 48 h
[15] = test system: Staphylococcus epidermidis; experiment: Antibacterial activity against Staphylococcus epidermidis H 6966/08 after 24 hrs by microdilution broth method; settings: H 6966/08, 24 h
In short: (§2)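 Mueller-Hinton broth microdilution (modified M07-A07), pH 7.4 (±0.2). Compounds dissolved in DMSO, tested at final 500 to 0.49 µmol/L. Inoculum in sterile water matched to 0.5 McFarland. Incubated in the dark, humid atmosphere, 35 °C, read at 24 and 48 h visually and at 540 nm. MIC taken as ≥95% growth reduction (IC95) versus control.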

[16] = test system: Staphylococcus epidermidis; experiment: Antibacterial activity against Staphylococcus epidermidis H 6966/08 after 48 hrs by microdilution broth method; settings: H 6966/08, 48 h; in short: as §2
[17] = test system: Enterococcus sp.; experiment: Antibacterial activity against Enterococcus sp. J 14365/08 after 24 hrs by microdilution broth method; settings: J 14365/08, 24 h; in short: as §2
[18] = test system: Enterococcus sp.; experiment: Antibacterial activity against Enterococcus sp. J 14365/08 after 48 hrs by microdilution broth method; settings: J 14365/08, 48 h; in short: as §2
[19] = test system: Escherichia coli; experiment: Antibacterial activity against Escherichia coli CCM4517 after 24 hrs by microdilution broth method; settings: CCM4517, 24 h; in short: as §2
[20] = test system: Escherichia coli; experiment: Antibacterial activity against Escherichia coli CCM4517 after 48 hrs by microdilution broth method; settings: CCM4517, 48 h; in short: as §2
[21] = test system: Klebsiella pneumoniae; experiment: Antibacterial activity against Klebsiella pneumoniae D 11750/08 after 24 hrs by microdilution broth method; settings: D 11750/08, 24 h; in short: as §2
[22] = test system: Klebsiella pneumoniae; experiment: Antibacterial activity against Klebsiella pneumoniae D 11750/08 after 48 hrs by microdilution broth method; settings: D 11750/08, 48 h; in short: as §2
[23] = test system: Klebsiella pneumoniae; experiment: Antibacterial activity against ESBL-positive Klebsiella pneumoniae J 14368/08 after 24 hrs by microdilution broth method; settings: J 14368/08, 24 h; in short: as §2
[24] = test system: Klebsiella pneumoniae; experiment: Antibacterial activity against ESBL-positive Klebsiella pneumoniae J 14368/08 after 48 hrs by microdilution broth method; settings: J 14368/08, 48 h; in short: as §2
[25] = test system: Pseudomonas aeruginosa; experiment: Antibacterial activity against Pseudomonas aeruginosa CCM 1961 after 24 hrs by microdilution broth method; settings: CCM 1961, 24 h; in short: as §2
[26] = test system: Pseudomonas aeruginosa; experiment: Antibacterial activity against Pseudomonas aeruginosa CCM 1961 after 48 hrs by microdilution broth method; settings: CCM 1961, 48 h; in short: as §2
[27] = test system: Candida albicans; experiment: Antifungal activity against Candida albicans ATCC 44859 after 24 hrs by microdilution broth method; settings: ATCC 44859, 24 h
In short: (§3)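 CLSI M27-A3 broth microdilution in RPMI 1640 with glutamine, buffered to pH 7.0 with MOPS; DMSO diluent. Yeast inoculum 5 × 10^3 ± 0.2 CFU/mL. Moulds grown on Sabouraud agar 3–10 days before spore harvest, final inoculum 0.5-5 × 10^4 CFU/mL, checked in a Bürker chamber. Incubated dark, humid, 35 °C, read at 24 and 48 h visually and at 540 nm. MIC taken as ≥80% (yeasts) or ≥50% (filamentous) growth reduction versus control.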

[28] = test system: Candida albicans; experiment: Antifungal activity against Candida albicans ATCC 44859 after 48 hrs by microdilution broth method; settings: ATCC 44859, 48 h; in short: as §3
[29] = test system: Candida tropicalis; experiment: Antifungal activity against Candida tropicalis 156 after 24 hrs by microdilution broth method; settings: Candida tropicalis, 156, 24 h; in short: as §3
[30] = test system: Candida tropicalis; experiment: Antifungal activity against Candida tropicalis 156 after 48 hrs by microdilution broth method; settings: Candida tropicalis, 156, 48 h; in short: as §3
[31] = test system: Pichia kudriavzevii; experiment: Antifungal activity against Candida krusei E28 after 24 hrs by microdilution broth method; settings: E28, 24 h; in short: as §3
[32] = test system: Pichia kudriavzevii; experiment: Antifungal activity against Candida krusei E28 after 48 hrs by microdilution broth method; settings: E28, 48 h; in short: as §3
[33] = test system: Nakaseomyces glabratus; experiment: Antifungal activity against Candida glabrata 20/I after 24 hrs by microdilution broth method; in short: as §3
[34] = test system: Nakaseomyces glabratus; experiment: Antifungal activity against Candida glabrata 20/I after 48 hrs by microdilution broth method; in short: as §3
[35] = test system: Trichosporon asahii; experiment: Antifungal activity against Trichosporon asahii 1188 after 24 hrs by microdilution broth method; settings: Trichosporon asahii, 1188, 24 h; in short: as §3
[36] = test system: Trichosporon asahii; experiment: Antifungal activity against Trichosporon asahii 1188 after 48 hrs by microdilution broth method; settings: Trichosporon asahii, 1188, 48 h; in short: as §3
[37] = test system: Aspergillus fumigatus; experiment: Antifungal activity against Aspergillus fumigatus 231 after 24 hrs by microdilution broth method; settings: Aspergillus fumigatus, 231, 24 h; in short: as §3
[38] = test system: Aspergillus fumigatus; experiment: Antifungal activity against Aspergillus fumigatus 231 after 48 hrs by microdilution broth method; settings: Aspergillus fumigatus, 231, 48 h; in short: as §3
[39] = test system: Lichtheimia corymbifera; experiment: Antifungal activity against Absidia corymbifera 272 after 24 hrs by microdilution broth method; settings: Lichtheimia corymbifera, 272, 24 h; in short: as §3
[40] = test system: Lichtheimia corymbifera; experiment: Antifungal activity against Absidia corymbifera 272 after 48 hrs by microdilution broth method; settings: Lichtheimia corymbifera, 272, 48 h; in short: as §3
[41] = test system: Trichophyton mentagrophytes; experiment: Antifungal activity against Trichophyton mentagrophytes 445 after 24 hrs by microdilution broth method; settings: Trichophyton mentagrophytes, 445, 24 h
[42] = test system: Trichophyton mentagrophytes; experiment: Antifungal activity against Trichophyton mentagrophytes 445 after 48 hrs by microdilution broth method; settings: Trichophyton mentagrophytes, 445, 48 h

Work on O=C(Nc1ccc([N+](=O)[O-])c(C(F)(F)F)c1)c1cc([N+](=O)[O-])ccc1O yielded an MIC [1] of 32 µM (≈ 11.9 µg/mL), an MIC [2] of 32 µM (≈ 11.9 µg/mL) and an MIC [3] of 125 µM (≈ 46.4 µg/mL). The MIC [4] was 125 µM (≈ 46.4 µg/mL), the MIC [5] was 32 µM (≈ 11.9 µg/mL) and the MIC [6] was 62.5 µM (≈ 23.2 µg/mL). It also gave an MIC [7] of 125 µM (≈ 46.4 µg/mL), an MIC [8] of 62.5 µM (≈ 23.2 µg/mL) and an MIC [9] of 62.5 µM (≈ 23.2 µg/mL). It also gave an MIC [10] of 125 µM (≈ 46.4 µg/mL), an MIC [11] of 62.5 µM (≈ 23.2 µg/mL) and an MIC [12] of 62.5 µM (≈ 23.2 µg/mL). For the same compound, the MIC [13] was 31.2 µM (≈ 11.6 µg/mL), the MIC [14] was 31.2 µM (≈ 11.6 µg/mL) and the MIC [15] was 125 µM (≈ 46.4 µg/mL). It also gave an MIC [16] of 125 µM (≈ 46.4 µg/mL), an MIC [17] greater than 500 µM and an MIC [18] greater than 500 µM. The MIC [19] was greater than 500 µM, the MIC [20] was greater than 500 µM and the MIC [21] was greater than 500 µM. It also gave an MIC [22] greater than 500 µM, an MIC [23] greater than 500 µM and an MIC [24] greater than 500 µM. The MIC [25] was greater than 500 µM, the MIC [26] was greater than 500 µM and the MIC [27] was greater than 500 µM. It also gave an MIC [28] greater than 500 µM, an MIC [29] greater than 500 µM and an MIC [30] greater than 500 µM. It also gave an MIC [31] greater than 500 µM, an MIC [32] greater than 500 µM and an MIC [33] greater than 500 µM. The MIC [34] was greater than 500 µM, the MIC [35] was greater than 500 µM and the MIC [36] was greater than 500 µM. For the same compound, the MIC [37] was greater than 500 µM, the MIC [38] was greater than 500 µM and the MIC [39] was greater than 500 µM. It also gave an MIC [40] greater than 500 µM, an MIC [41] greater than 500 µM and an MIC [42] greater than 500 µM.
